# Test results published in PMC3528315 (The FASEB Journal, 2013).
# Entries after “also recorded” stand apart in the source; their conditions may differ. Like-named read-outs stand apart in the source and are kept apart here.
# Legend:
# [1] = test system: DA rats; settings: cited from earlier work
# [2] = test system: circulating polyclonal anti-MBP Abs from DA rats; format: binding; settings: SPR; DA rats immunized with MBP63–81
# [3] = test system: autoAbs to MBP epitope 81–103; assay: Serum autoAbs; format: in vivo, DA rats; settings: ELISA, vs control/placebo group
# Outline: (§1)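 Wells were coated overnight at 4°C with MBP or Trx-fused MBP peptides (10 μg/ml, 100 mM carbonate/bicarbonate, pH 9.0) and blocked with 2% BSA for 1 h at 37°C. Rat sera were diluted 100- to 50,000-fold in PBS-Tween/0.5% BSA, with 5 USP units/ml heparin for MBP, and incubated 1 h at 37°C. HRP anti-rat (1:4000, 1 h, 37°C) and TMB followed, with a phosphoric acid stop and OD₄₅₀ read-out.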
# [4] = test system: BDNF; assay: Immunostaining of CNS / spinal cord for BDNF; format: in vivo, DA rats; settings: immunohistochemistry, vs placebo
# Outline: (§2)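 EAE DA rats with symptoms got single daily subcutaneous injections of liposome formulations, reference drug or placebo for 6 d and were followed for 28 d. Spinal cords were fixed, dehydrated and paraffin-embedded, and sections were immunostained for IL-2, IFNγ or BDNF per the antibody makers' protocols. Scoring was blinded, against nonimmunized rats and untreated EAE rats.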
# [5] = test system: autoAbs to MBP epitope 146–170; assay: Serum autoAbs; format: in vivo, DA rats; settings: ELISA, vs control/placebo group
# Outline: as §1
# [6] = test system: Spinal cords of DA rats with EAE; assay: Spinal cord histology, gliosis and demyelination; format: in vivo, Dark Agouti (DA) rats
# Outline: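 Symptomatic EAE DA rats were dosed subcutaneously once daily for 6 d and followed for 28 d. Paraffin-embedded spinal cord sections were stained with hematoxylin–eosin and luxol fast blue and scored blind on 0–3 scales. Gliosis grades were mild (5–10 cells/focus), moderate (10–50 cells/focus) and severe (>50 cells/focus), and demyelination ran from none (0) to severe (3).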
# [7] = test system: autoAbs to full-length MBP; assay: Serum anti-MBP autoAbs; format: in vivo, DA rats; settings: ELISA, vs control/placebo group
# Outline: as §1
# [8] = test system: DA rats with EAE; assay: EAE treatment with mSUV-encapsulated MBP peptides, disease scores; format: in vivo, Dark Agouti (DA) rats; settings: for disease course / therapeutic effect in words: 6 daily s.c. injections from d 7 after EAE induction, mean disease score; for delta: ranking of overall difference in MDS from the placebo group: ascending series, placebo = empty mSUV
# [9] = test system: regulatory Th2 cells; BDNF expression; settings: cited from earlier work
# [10] = test system: IFNγ; assay: Immunostaining of spinal cord for IFNγ; format: in vivo, DA rats; settings: immunohistochemistry
# Outline: as §2
# [11] = test system: IL-2; assay: Immunostaining of spinal cord for IL-2; format: in vivo, DA rats; settings: immunohistochemistry
# Outline: as §2
# [12] = test system: DA rats with EAE; assay: EAE treatment with p1 as such or encapsulated in SUV / mSUV; format: in vivo, Dark Agouti (DA) rats; settings: s.c.; mean disease score vs no treatment; p1 n=8, p1 SUV n=10, p1 mSUV n=9
substance,measurement,setting,value
"GPBP62–84: fragment of the guinea pig myelin basic protein (HAARTTHYGSLPQKSQRSQDENP; UniProt P25188 62-84, looked up, fragment)",capability to induce EAE in DA rats,[1],capable to induce EAE in DA rats
"GPBP68–88: fragment of the guinea pig myelin basic protein (HYGSLPQKSQRSQDENPVVHF; UniProt P25188 68-88, looked up, fragment)",capability to induce EAE in DA rats,[1],slightly
"MBP62–75: major encephalitogenic peptide in DA rats (WLKQSRSPLPSHAR; UniProt P02688 62-75, looked up, fragment)",immunodominance of encephalitogenic peptide in DA rats,[1],not immunodominant
MDHARHGFLPRH,binding of autoAbs,[2],not detected
glatiramer acetate [Copaxone],serum autoAbs to MBP epitope 81–103,[3],down-regulated
same,BDNF in CNS,[4],enhanced production of BDNF
same,serum autoAbs to MBP epitope 146–170,[5],down-regulated
same,"degree of demyelination, luxol fast blue staining",[6],reduced
same,serum concentration of autoAbs to full-length MBP,[7],significant decrease
same,median maximum disease score vs placebo,"[8]; 6 daily s.c. injections from d 7, Wilcoxon test, P < 0.05",significantly differed from the placebo group
same,disease course / therapeutic effect in words,[8],significantly suppressed protracted EAE
same,delta: ranking of overall difference in MDS from the placebo group,[8],p1 ≪ p2 mSUV ≈ p3 mSUV < p1 mSUV ≈ Copaxone < p123 mSUV
same,"induction of regulatory Th2 cells, cytokines and BDNF",[9],known to stimulate BDNF expression
same,"induction of regulatory Th2 cells, cytokines and BDNF",[9]; listed as glatiramer acetate,"induces the population of regulatory Th2 cells to become capable of crossing the BBB and producing anti-inflammatory cytokines IL-4, IL-6, IL-10, and brain-derived neurotrophic factor"
same,IFNγ in spinal cord,[10],significantly down-regulated
same,IL-2 in spinal cord,[11],significantly down-regulated
"p1: immunodominant MBP peptide MBP46–62, as such (without liposomes) (FGEADANQNNGTSSQDT; UniProt P02686 46-62, looked up, fragment)",disease course / therapeutic effect in words,[8],no therapeutic effect; also recorded: no detectable therapeutic activity
same,delta: ranking of overall difference in MDS from the placebo group,[8],p1 ≪ p2 mSUV ≈ p3 mSUV < p1 mSUV ≈ Copaxone < p123 mSUV
same,therapeutic effect on EAE,[12],no detectable therapeutic effect
